Data from PMC5963734 (Neuron, 2018).

Test system: PSD-95 - α-actinin interaction
Assay: Competition of co-IP of α-actinin with PSD-95 from brain lysates
Parameters: species or system rat
Settings: added to Triton X-100 brain lysate during IP of PSD-95; Figure 3D
In short: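 Adult rat brain (1 g) homogenised on ice in buffer A (150 mM NaCl, 10 mM HEPES, 10 mM EDTA, 10 mM EGTA, pH 7.4) with protease inhibitors and 1% Triton X-100, then cleared at 250,000 × g for 30 min. Competitors added: PSD-95 peptide 1-13, GST-PSD-95 1-64, peptide 15-36, or Ca2+ plus CaM. Per IP, 1 mg protein, 1 μg PSD-95 antibody and protein G-Sepharose, 4 h at 4 °C; three washes.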

B1: GST-PSD-95 1-64 (N-term): GST fusion protein of the N-terminal 64 residues of PSD-95 (protein)
chain: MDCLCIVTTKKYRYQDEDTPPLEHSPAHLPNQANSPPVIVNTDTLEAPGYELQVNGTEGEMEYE
modifications: left off: GST, N-terminal, kept
disruption of co-IP of α-actinin with PSD-95: disrupted
